From ChEMBL document CHEMBL1268948, “1,6-AnhMurNAc derivatives for assay development of amidase AmiD” (Bioorg Med Chem, 2010)
Active and inactive are the calls of the source. The rule behind the calls is not given here.

What was measured:
Escherichia coli [1] = assay: Inhibition of Escherichia coli N-acetyl-muramoyl-L-alanine amidase AmiD assessed as residual activity at 1 mM preincubated for 30 mins
Escherichia coli [2] = assay: Inhibition of Escherichia coli N-acetyl-muramoyl-L-alanine amidase AmiD assessed as residual activity at 100 uM after 20 mins
Summary of the method: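 Periplasmic soluble E. coli AmiD (sAmiD, 39 nM) was preincubated with the test compound for 20 min at 30 °C in 20 mM sodium phosphate buffer containing 48 nM ZnCl₂. Residual activity was taken as the initial rate of hydrolysis of 29 µM TCT (GlcNAc-anhMurNAc-tetrapeptide) added afterwards. The reaction was stopped after 20 min with diluted H₃PO₄ and analysed by RP-HPLC.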

Escherichia coli [3] = assay: Inhibition of Escherichia coli N-acetyl-muramoyl-L-alanine amidase AmiD assessed as residual activity at 1 mM after 20 mins; values are per cent of control
Escherichia coli [4] = assay: Inhibition of Escherichia coli N-acetyl-muramoyl-L-alanine amidase AmiD assessed as residual activity at 0.5 mM after 20 mins; values are per cent of control

| SMILES | inhibition (Escherichia coli [1]) | inhibition (Escherichia coli [2]) | residual activity (Escherichia coli [3]) | residual activity (Escherichia coli [4]) |
| --- | --- | --- | --- | --- |
| CC(=O)N[C@H]1[C@@H]2OC[C@@H](O2)[C@@H](O)[C@H]1O[C@H](C)C(=O)Nc1ccc(C(C)=O)cc1 | inactive | inactive |  |  |
| CC(=O)N[C@H]1[C@@H]2OC[C@@H](O2)[C@@H](O)[C@H]1O[C@H](C)C(=O)Nc1ccc(C(F)(F)F)cc1 | inactive | inactive |  |  |
| CC(=O)N[C@H]1[C@@H]2OC[C@@H](O2)[C@@H](O)[C@H]1O[C@H](C)C(=O)N[C@@H](C)C(=O)N[C@H](CCC(=O)Nc1ccccc1)C(=O)O |  | inactive | 64% | 83% |

More lines, now with the values ahead:

| inhibition (Escherichia coli [1]) | inhibition (Escherichia coli [2]) | residual activity (Escherichia coli [3]) | residual activity (Escherichia coli [4]) | SMILES |
| --- | --- | --- | --- | --- |
| inactive | inactive |  |  | CC(=O)N[C@H]1[C@@H]2OC[C@@H](O2)[C@@H](O)[C@H]1O[C@H](C)C(=O)N[C@@H](C)C(=O)Nc1ccc([N+](=O)[O-])cc1 |
| inactive | inactive |  |  | CC(=O)N[C@H]1[C@@H]2OC[C@@H](O2)[C@@H](O)[C@H]1O[C@H](C)C(=O)Nc1ccccc1 |
| inactive |  |  |  | CC(=O)N[C@H]1[C@@H]2OC[C@@H](O2)[C@@H](OCc2ccccc2)[C@H]1O[C@H](C)C(=O)O |
